This note sets out measurements from ChEMBL document CHEMBL4014338, “Discovery of Small Molecules as Multi-Toll-like Receptor Agonists with Proinflammatory and Anticancer Activities” (J Med Chem, 2017).

Some results are limits rather than exact numbers.

Experiment [1] deals with HeLa. Briefly: Induction of apoptosis in human HeLa cells at 10 to 40 uM after 24 hrs by Annexin V-FITC/propidium iodide staining based flow cytometry (reference value: 10%). The class given is functional. The method in brief: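 HeLa cells seeded at 3 × 10^5/well and attached 24 h, treated 24 h with 10, 20, 30 or 40 μM (DMSO or poly I:C 5 μg/mL as controls). Harvested with EDTA-free trypsin, washed twice in PBS, stained with annexin V-FITC/PI, and analyzed by flow cytometry. Early plus late apoptotic percentages reported as mean ± SD of three experiments.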
On the technique in general: Flow cytometry measures light scatter and fluorescence of single cells or particles in a stream.

The next experiment concerns the target T1, Toll-like receptor 3 (Homo sapiens, UniProt O15455).
T1 sequence (O15455 whole entry): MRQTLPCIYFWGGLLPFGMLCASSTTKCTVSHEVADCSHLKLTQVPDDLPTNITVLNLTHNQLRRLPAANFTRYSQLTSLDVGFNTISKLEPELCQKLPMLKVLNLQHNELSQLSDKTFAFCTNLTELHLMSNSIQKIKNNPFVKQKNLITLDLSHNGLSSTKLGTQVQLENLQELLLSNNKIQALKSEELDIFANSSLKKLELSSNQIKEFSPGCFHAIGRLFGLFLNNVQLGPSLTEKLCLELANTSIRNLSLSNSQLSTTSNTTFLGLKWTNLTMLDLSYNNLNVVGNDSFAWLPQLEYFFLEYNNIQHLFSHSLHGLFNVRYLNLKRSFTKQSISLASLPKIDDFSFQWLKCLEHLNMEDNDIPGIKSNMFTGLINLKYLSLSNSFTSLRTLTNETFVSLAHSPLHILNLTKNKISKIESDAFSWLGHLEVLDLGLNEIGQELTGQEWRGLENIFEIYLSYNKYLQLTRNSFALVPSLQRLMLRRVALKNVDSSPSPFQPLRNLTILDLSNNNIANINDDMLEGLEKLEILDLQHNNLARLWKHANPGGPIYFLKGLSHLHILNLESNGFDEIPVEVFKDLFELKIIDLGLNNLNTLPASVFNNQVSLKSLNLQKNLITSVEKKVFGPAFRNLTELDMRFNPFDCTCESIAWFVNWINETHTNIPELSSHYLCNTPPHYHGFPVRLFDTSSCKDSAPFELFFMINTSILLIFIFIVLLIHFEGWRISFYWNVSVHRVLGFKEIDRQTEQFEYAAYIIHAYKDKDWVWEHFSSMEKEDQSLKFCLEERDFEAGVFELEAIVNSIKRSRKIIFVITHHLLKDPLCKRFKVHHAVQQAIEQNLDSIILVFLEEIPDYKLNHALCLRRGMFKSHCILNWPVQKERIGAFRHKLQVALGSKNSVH
In words: Agonist activity at human TLR3 expressed in HEK293 cells assessed as induction of NF-kB activation-mediated SEAP production after 24 hrs by HTS assay. Format: cell-based. The method, boiled down:
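Stable HEK293 lines expressing a single hTLR plus a SEAP reporter, grown in DMEM/10% FBS with selective antibiotics. Seeded at 5 × 10^4 cells/well for 24 h at 37 °C, then treated 24 h. Supernatant mixed with QUANTI-Blue, 1 h at 37 °C, OD 620 nm. Cognate agonists: Pam3CSK4 (TLR2), poly I:C (TLR3), LPS (TLR4), FLA-BS (TLR5), R848 (TLR7). EC50 as mean ± SD.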

The target of experiment [2] is Toll-like receptor 3 (Homo sapiens) (UniProt O15455). Briefly: Agonist activity at human TLR3 expressed in HEK293 cells assessed as induction of NF-kB activation-mediated SEAP production at 25 uM after 24 hrs by HTS assay relative to control. Format: cell-based. The method, boiled down:
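hTLR3 HEK293 SEAP reporter cells seeded at 5 × 10^4 cells/well for 24 h, exposed to 25 μM for 24 h. Supernatant SEAP detected with QUANTI-Blue (1 h, 37 °C, OD 620 nm). Activation normalized to untreated cells and expressed as fold change.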

For experiment [3], the system named is HeLa. Briefly: Cell cycle arrest in human HeLa cells assessed as accumulation at G2/M phase at 10 uM after 24 hrs by propidium iodide staining based flow cytometry (reference value: 17%). Format: functional.
Experiment [4] relates to HeLa. In words: Cell cycle arrest in human HeLa cells assessed as accumulation at G2/M phase at 20 uM after 24 hrs by propidium iodide staining based flow cytometry (reference value: 17%). The class given is functional.
Experiment [5] deals with HeLa. Briefly: Cell cycle arrest in human HeLa cells assessed as accumulation at S phase at 10 uM after 24 hrs by propidium iodide staining based flow cytometry (reference value: 31%). Format: functional.
In experiment [6] the test system is HeLa. In words: Cell cycle arrest in human HeLa cells assessed as accumulation at G0/G1 phase at 40 uM after 24 hrs by propidium iodide staining based flow cytometry (reference value: 52%). The class given is functional.
Experiment [7] deals with HeLa. Briefly: Cell cycle arrest in human HeLa cells assessed as accumulation at S phase at 20 uM after 24 hrs by propidium iodide staining based flow cytometry (reference value: 31%). The class given is functional.
The next experiment relates to HMEC. Briefly: Antiproliferative activity against HMEC after 24 hrs by WST1 assay. Format: cell-based. To be noted: Homo sapiens. The method in brief:
(§1)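 Cells seeded at 5 × 10^3/well and left 24 h, then given a concentration series for 24, 48 or 72 h. WST-1 reagent added and incubated at 37 °C for 30 min–2 h until color change; absorbance 450 nm. Growth inhibition = (1 − [sample − background]/[control − background]) × 100. IC50 mean ± SD, three cell preparations.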
Background: Tetrazolium dyes change colour on reduction, which living cells bring about.

Experiment [8] concerns HeLa. Briefly: Antiproliferative activity against human HeLa cells after 24 hrs by WST1 assay. Format: functional, cell-based. The method, boiled down:
as §1

Take `O=[N+]([O-])c1ccc(COc2cc3c(cc2OCc2ccc([N+](=O)[O-])cc2)OC2(C=C3)CCOCC2)cc1`: the Activity in the experiment on HeLa [1] came to 17%; in the experiment on HeLa [3] it was 19%; with HeLa [4], 20%; with HeLa [5], 35%; in the experiment on HeLa [6], 40%; in the experiment on HeLa [7], 37%. In the experiment on HeLa [8], the Activity entry was “Dose-dependent effect”. At Toll-like receptor 3, the EC50 was determined as 4.8 µM. Further, the fold change (FC) in [2] stood at 13.9. Besides, the concentration for half-maximal inhibition (IC50) with HMEC is > 100 µM; with HeLa [8], 38.6 µM.

A word on the EC50: it is the concentration giving half of the maximal effect. A word on the IC50: it is the concentration at which inhibition is half-maximal.
